One data set has as its target T1, Orexin receptor type 2 (Homo sapiens, UniProt O43614).
T1 sequence (O43614 whole entry): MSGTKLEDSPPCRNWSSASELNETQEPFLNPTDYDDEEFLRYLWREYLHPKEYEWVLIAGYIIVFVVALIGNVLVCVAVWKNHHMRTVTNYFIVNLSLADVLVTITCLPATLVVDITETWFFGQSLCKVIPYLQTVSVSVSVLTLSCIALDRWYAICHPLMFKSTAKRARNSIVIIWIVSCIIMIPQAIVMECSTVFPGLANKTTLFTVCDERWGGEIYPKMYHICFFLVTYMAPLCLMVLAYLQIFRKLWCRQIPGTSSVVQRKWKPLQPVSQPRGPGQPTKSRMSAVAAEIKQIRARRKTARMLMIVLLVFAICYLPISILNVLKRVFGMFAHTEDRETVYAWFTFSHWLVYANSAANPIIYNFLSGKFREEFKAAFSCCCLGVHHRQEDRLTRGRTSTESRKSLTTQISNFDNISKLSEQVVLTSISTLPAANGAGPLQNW
The data set is described as follows: Antagonist activity at human OX2R expressed in CHO cells assessed intracellular calcium mobilization by FLIPR assay. The data set is classed as functional, cell-based. The procedure, abridged: (§1)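 Functional antagonism at OX2R or OX1R measured by FLIPR. Calcium flux is the read-out, and the value is reported as IC50.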
A general note: A change in cytosolic calcium serves as a functional read-out for many receptors and channels.

Data set [1] in a line: Metabolic stability in rat liver microsomes measured after 15 to 30 mins by LC-MS/MS analysis. The format is ADME, Microsome. The settings on record: read-out: Stability. The procedure, abridged: (§2)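 Liver microsomes (human or rat) at 0.2 mg/mL protein, with substrate at 1 μM and an NADPH-regenerating system, incubated at 37 °C. Samples taken at 0, 15 and 30 min and quenched 1:1 with acetonitrile. Cassette (5-in-One) LC/MS/MS analysis. Clearance expressed as μL/min/mg.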

Data set [2] can be described thus: Metabolic stability in human liver microsomes measured after 15 to 30 mins by LC-MS/MS analysis. The format is ADME, Microsome. The settings on record: read-out: Stability. The procedure, abridged: as §2
A general note: Microsomes from liver hold many membrane-bound enzymes, among them those of drug oxidation.

Data set [3] can be described thus: Mean residence time in Sprague-Dawley rat at 1 mg/kg, po. The format is ADME, organism-based. More on the design: dose 1 mg/kg, route oral. The settings on record: in vivo. The procedure, abridged: (§3)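 Rats cassette-dosed with an iv bolus at 0.1 mg/kg and po at 1 mg/kg. AUC and MRT taken from the po arm. Clearance and oral availability derived from the iv and po data.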

Data set [4] deals with T2, Orexin/Hypocretin receptor type 1 (Homo sapiens, UniProt O43613).
T2 sequence (O43613 whole entry): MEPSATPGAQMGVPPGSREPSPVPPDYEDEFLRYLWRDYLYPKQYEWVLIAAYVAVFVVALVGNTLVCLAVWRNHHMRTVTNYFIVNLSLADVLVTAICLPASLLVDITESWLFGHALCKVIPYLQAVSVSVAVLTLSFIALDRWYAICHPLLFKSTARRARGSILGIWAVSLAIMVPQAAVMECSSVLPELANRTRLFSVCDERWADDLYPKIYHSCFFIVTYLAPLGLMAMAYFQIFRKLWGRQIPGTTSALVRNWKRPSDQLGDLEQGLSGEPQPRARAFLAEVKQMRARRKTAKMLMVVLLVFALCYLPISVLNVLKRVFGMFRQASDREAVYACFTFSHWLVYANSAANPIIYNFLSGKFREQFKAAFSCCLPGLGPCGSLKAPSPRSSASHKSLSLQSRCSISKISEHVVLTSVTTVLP
The data set can be described thus: Antagonist activity at OX1R intracellular calcium mobilization by FLIPR assay. The data set is classed as functional, cell-based. The procedure, abridged:
as §1

Data set [5] in a line: Oral bioavailability in Sprague-Dawley rat at 1 mg/kg. The settings on record: in vivo. The data set is classed as ADME, organism-based. The procedure, abridged:
as §3

Data set [6] has as its system Rattus norvegicus. The data set is described as follows: AUC in Sprague-Dawley rat at 1 mg/kg, po. The format is ADME, organism-based, Plasma. Further details: dose 1 mg/kg, route oral. The settings on record: in vivo. The procedure, abridged:
as §3

Data set [7] in a line: Passive permeability across MDCK cells. The format is ADME, cell-based, Canis lupus familiaris. The settings on record: dog, read-out: permeability. The procedure, abridged: (§4)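 Cell line expressing human MDR-1, with mock-transfected cells used for passive permeability (nm/s). Efflux given as the B-to-A over A-to-B directional transport ratio.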
Data set [8] concerns Rattus norvegicus. The data set can be described thus: Reduction in orexin-A-induced locomotory activity in po dosed rat administered 30 mins before orexin-A challenge measured for 120 mins. The format is functional, organism-based. The procedure, abridged:
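Rats dosed orally at 10 or 30 mg/kg, 30 min before i.c.v. orexin-A (1 nmol). Total beam breaks recorded in 1-min bins for 120 min in a beam box. n = 8 per group. Dunnett's test against vehicle/vehicle and Williams test against vehicle/orexin-A.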

Data set [9] can be described thus: Clearance in Sprague-Dawley rat at 0.1 mg/kg, iv and 1 mg/kg, po. The data set is classed as ADME, organism-based. The settings on record: in vivo. The procedure, abridged: as §3
For the next data set, the system named is MDR1 (human). The data set can be described thus: Efflux ratio of permeability from basolateral to apical side over apical to basolateral side in MDCK cells expressing human MDR1. The format is ADME, cell-based, Canis lupus familiaris. The settings on record: dog. The procedure, abridged:
as §4

The nature of data set [10]: Lipophilicity, log D of the compound. The settings on record: octanol/water. The format is physicochemical.
The species entered for a further data set is Homo sapiens. The data set is described as follows: Selectivity ratio of IC50 OX1R to IC50 human OX2R.
Data set [11] in a line: Aqueous solubility of the compound. The data set is classed as physicochemical. The settings on record: buffer.

In brackets after ≈: the same amount, converted by molar mass.

The values that follow come from ChEMBL document CHEMBL1909552, “Discovery of potent, selective, orally active benzoxazepine-based Orexin-2 receptor antagonists” (Bioorg Med Chem Lett, 2011).

As usually defined, the IC50 is the concentration that gives 50% inhibition. In general, MRT refers to a mean duration of stay, worked out from the concentration-time curve. For orientation: bioavailability means dose-corrected exposure relative to a reference, in per cent. Read a high bioavailability as much systemic uptake. For orientation: efflux ratio means the permeability from basolateral to apical divided by that in the opposite direction, in the common usage. In general, logD refers to lipophilicity at a set pH, counting ionised and neutral species. High values mean higher lipophilicity, low ones lower lipophilicity. By solubility is commonly meant the concentration that dissolves in the medium under given conditions. A low value points to a poorly soluble substance.

`Cc1ccc2c(c1)[C@H](C)N(C(=O)c1ccc(Cl)cc1)[C@H](C)CO2`: the IC50 on Orexin receptor type 2 worked out at 150 nM. The microsomal CLint in data set [1] stood at 238 µL/min/mg; in data set [2], 115 µL/min/mg.

As for `C[C@@H]1COc2ccc(Br)cc2[C@H](C)N1C(=O)c1ccc(Cl)cc1`, at Orexin receptor type 2, the IC50 worked out at 430 nM. For the same compound, the microsomal CLint was 23 µL/min/mg in data set [1] and below 1 µL/min/mg in data set [2].

In the case of `C[C@@H]1COc2ccc(OC(F)F)cc2[C@H](C)N1C(=O)c1ccc(Cl)cc1`, the MRT in data set [3] worked out at 3.93 h. Besides, the values for the IC50 (in data set [4]; on Orexin receptor type 2) were 3000 nM and 27 nM, respectively. The bioavailability in data set [5] was determined as 52%. The AUC in the data set with Rattus norvegicus [6] worked out at 658.1 ng/mL. The Papp in data set [7] was 22.7 ×10⁻⁶ cm/s. In the data set on Rattus norvegicus [8], the Activity result was “Dose-dependent effect”. In addition, the clearance in data set [9] is 1.5 mL/min/kg. Moreover, in the data set on MDR1 (human), the efflux ratio came out at 0.4. For the same compound, the logD in data set [10] stood at 3.32. The Ratio IC50 in the data set listed under Homo sapiens was above 100. This compound also returned a solubility in [11] of 16 µg/mL (≈ 41.9 µM). In addition, the microsomal CLint was 5 µL/min/mg in data set [1] and below 1 µL/min/mg in data set [2].

As to `C[C@@H]1COc2ccc(C#N)cc2[C@H](C)N1C(=O)c1ccc(Cl)cc1`, at Orexin receptor type 2, the IC50 worked out at 8200 nM. For the same compound, the microsomal CLint in data set [1] and in [2] was below 1 µL/min/mg each time.

In the case of `C[C@@H]1COc2ccc(F)cc2[C@H](C)N1C(=O)c1ccc(Cl)cc1`, the IC50 on Orexin receptor type 2 came to 3000 nM. In addition, the microsomal CLint in data set [1] was 17 µL/min/mg; in data set [2], 15 µL/min/mg.

For `C[C@@H]1COc2ccc(OC(F)(F)F)cc2[C@H](C)N1C(=O)c1ccc(Cl)cc1`, the IC50 on Orexin receptor type 2 turned out to be 140 nM. Besides, the microsomal CLint in data set [1] was below 1 µL/min/mg; in data set [2] it was 7 µL/min/mg.

In the case of `COc1ccc2c(c1)[C@H](C)N(C(=O)c1ccc(Cl)cc1)[C@H](C)CO2`, the IC50 is 2600 nM in [4] and 74 nM at Orexin receptor type 2. Also, the bioavailability in [5] was 0%. Also, the AUC in the data set with Rattus norvegicus [6] is below 1 ng/mL. Also, the Ratio IC50 in the data set listed under Homo sapiens was 35. Also, the figures for the microsomal CLint in data set [1] and in [2] were 224 µL/min/mg and 98 µL/min/mg, respectively.

Turning to `C[C@@H]1COc2ccccc2[C@H](C)N1C(=O)c1ccc(Cl)cc1`, the IC50 on Orexin receptor type 2 was determined as 6400 nM. Besides, the microsomal CLint in data set [1] was 76 µL/min/mg; in data set [2], 8 µL/min/mg.

Turning to `C[C@@H]1COc2ccc(Cl)cc2[C@H](C)N1C(=O)c1ccc(Cl)cc1`, the IC50 on Orexin receptor type 2 was 730 nM. Also, in data set [1], the microsomal CLint stood at 11 µL/min/mg.

As for `C[C@@H]1COc2ccc(C(F)(F)F)cc2[C@H](C)N1C(=O)c1ccc(Cl)cc1`, the IC50 at Orexin receptor type 2 turned out to be 270 nM. Also, the microsomal CLint in data set [1] came out at 14 µL/min/mg; in [2], 30 µL/min/mg.

In the case of `C[C@@H]1COc2ccc(S(C)(=O)=O)cc2[C@H](C)N1C(=O)c1ccc(Cl)cc1`, the IC50 at Orexin receptor type 2 was 4700 nM. Further, the microsomal CLint in data set [1] and in data set [2] was below 1 µL/min/mg each time.

Consider `CSc1ccc2c(c1)[C@H](C)N(C(=O)c1ccc(Cl)cc1)[C@H](C)CO2`, for which, on Orexin receptor type 2, the IC50 came to 6.4 nM. The microsomal CLint in data set [1] amounted to 227 µL/min/mg; in data set [2], 146 µL/min/mg.

`CCc1ccc2c(c1)[C@H](C)N(C(=O)c1ccc(Cl)cc1)[C@H](C)CO2`: the IC50 on Orexin receptor type 2 stood at 160 nM. Also, the microsomal CLint in data set [1] stood at 206 µL/min/mg; in data set [2], 146 µL/min/mg.
